Assay results: ChEMBL document CHEMBL1145497, “A novel Giardia lamblia nitroreductase, GlNR1, interacts with nitazoxanide and other thiazolides” (Antimicrob Agents Chemother, 2007)
pKi: −log10 of the molar value. Active and inactive are the calls of the source. The calls are words filed in the database; no cut-off is given here.

Legend:
Giardia duodenalis = experiment: Inhibition of Giardia lamblia recombinant nitroreductase 1 (EAA43030.1) expressed in Escherichia coli at 5 uM
Outline: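 Six-His-tagged recombinant enzyme expressed in E. coli (1 mM IPTG, 3.5 h) and Ni-column purified. Photometric NADH-oxidation assay in 50 mM Tris-Cl pH 7.0 with 25 μM dinitrotoluene substrate, 0.15 mM NADH final, and inhibitors at 5 μM against a DMSO control. After 5 min preincubation, A340 was read over 0–20 min. Activity came from the linear slope as μkat/g protein; triplicate, mean ± SE.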

Giardia intestinalis [1] = experiment: Growth inhibition of Giardia lamblia; format: functional, organism-based; settings: Giardia duodenalis
Giardia intestinalis [2] = experiment: Reduction of nitroreductase 1 expression level in Giardia lamblia trophozoites at 25 uM after 3 hrs by RT-PCR assay; format: functional, organism-based; settings: Giardia duodenalis
Outline: (§1)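 G. lamblia WB clone C6 trophozoites grown anaerobically in modified TYI-S-33 to near confluence, exposed to compound at 25 μM (DMSO control) for 3 h, then harvested. RNA extracted with DNase I digestion; transcript levels of GlNR1, GlGDH1 and GlACT1 quantified by real-time RT-PCR.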

Giardia intestinalis [3] = experiment: Reduction of ACT1 expression level in Giardia lamblia trophozoites at 25 uM after 3 hrs by RT-PCR assay; format: functional, organism-based; settings: Giardia duodenalis; outline: as §1
[4] = Inhibition of Giardia lamblia recombinant nitroreductase 1 (EAA43030.1) expressed in Escherichia coli; parameters: species or system Giardia duodenalis
Outline: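 His6-tagged recombinant GlNR1 from IPTG-induced E. coli, Ni-column purified. Photometric NADH oxidation assay in 50 mM Tris-Cl pH 7.0 with dinitrotoluene substrate, 0.15 mM NADH final, 5 min preincubation, A340 read over 0–20 min.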

Giardia intestinalis [5] = experiment: Reduction of GDH expression level in Giardia lamblia trophozoites at 25 uM after 3 hrs by RT-PCR assay; format: functional, organism-based; settings: Giardia duodenalis; outline: as §1

Row | Compound | inhibition (Giardia duodenalis) | Activity (Giardia intestinalis [1]) | Activity (Giardia intestinalis [2]) | Activity (Giardia intestinalis [3]) | pKi [4] | Activity (Giardia intestinalis [5]) | Activity (Giardia duodenalis)
1 | COc1cccc(C(=O)Nc2ncc([N+](=O)[O-])s2)c1O | > 75% | Active |  |  |  |  | 
2 | CC(=O)Oc1ccccc1C(=O)Nc1ncc([N+](=O)[O-])s1 [NITAZOXANIDE] | > 75% | Active | Active | Active | 6.52 | Active | 
3 | CC(=O)Oc1c(C)cccc1C(=O)Nc1ncc([N+](=O)[O-])s1 | > 75% | Active |  |  |  |  | 
4 | O=C(Nc1ncc([N+](=O)[O-])s1)c1ccccc1O | > 75% | Active |  |  |  |  | 
5 | Cc1ncc([N+](=O)[O-])n1CCO |  |  |  |  |  |  | inactive
